Experimental data collected from several papers.
Each line is one published result; the experiments were not run side by side.

Structure (SMILES)	target or system	assay	test system	setting	quantity	result
Cc1cc(C)cc(COc2cc3c(cc2OCc2cc(C)cc(C)c2)[C@H]2C[C@](O)(Cc4cn(Cc5cnccn5)nn4)C[C@H](C)N2CC3)c1	ASPC1	cell growth or viability, MTT	–	–	IC50	753 nM
COc1ccc(Sc2ccc(OC)c(OC)c2OC)cc1	–	tubulin polymerisation, inhibitor, absorbance	–	pH 6.6	IC50	16000 nM
COc1cc(Nc2nccc(-c3cnn4nc(OC)ccc34)n2)cc(C(F)(F)F)c1	ASPC1	cell growth or viability, ATP luminescence	–	–	IC50	980 nM
O=C(O)c1nc2ccccc2c(=O)n1Cc1cn(-c2ccccc2)nn1	Nakaseomyces glabratus	microbial growth, broth dilution	ATCC90030	24 h	IC50	566 µg/mL
C=CS(=O)(=O)Nc1ccc(CCn2cc(C[C@@]3(O)C[C@@H]4c5cc(OCc6cc(C)cc(C)c6)c(OCc6cc(C)cc(C)c6)cc5CCN4[C@@H](C)C3)nn2)cc1	ASPC1	cell growth or viability, MTT	–	–	IC50	1880 nM
C[C@@H](Oc1cc(-c2cnn(C3CCNCC3)c2)cnc1N)c1c(Cl)ccc(F)c1Cl	KARPAS-299	cell growth or viability, MTT	–	0.04 µg/mL, 72 h	inhibition	58.8%
Cc1ccccc1-n1cc(Cn2c(C(=O)O)nc3ccccc3c2=O)nn1	Nakaseomyces glabratus	microbial growth, broth dilution	ATCC90030	24 h	IC50	358 µg/mL
C=CS(=O)(=O)Nc1ccc(Cn2cc(C[C@@]3(O)C[C@@H]4c5cc(OCc6cc(C)cc(C)c6)c(OCc6cc(C)cc(C)c6)cc5CCN4[C@@H](C)C3)nn2)cc1	ASPC1	cell growth or viability, MTT	–	–	IC50	823 nM
COc1ccc([S+]([O-])c2ccccc2)c(OC)c1OC (stereo not shown)	–	tubulin polymerisation, inhibitor, absorbance	–	pH 6.6	IC50	> 40000 nM
CC(C)C[C@H](NC(=O)[C@H](Cc1ccccc1)NC(=O)c1cnccn1)B(O)O	HCC1569	cell growth or viability, ATP luminescence	–	–	IC50	4.9 nM
COc1ccc(Sc2ccc(C)cc2)c(OC)c1OC	–	tubulin polymerisation, inhibitor, absorbance	–	pH 6.6	IC50	> 40000 nM
Cc1cc(C)cc(COc2cc3c(cc2OCc2cc(C)cc(C)c2)C2CC(O)(Cc4cn(CCCCCCNc5cccc6c5C(=O)N(C5CCC(=O)NC5=O)C6=O)nn4)CC(C)N2CC3)c1 (stereo not shown)	ASPC1	cell growth or viability, MTT	–	–	IC50	1080 nM
Cc1cc(Nc2ncc(Cl)c(Nc3ccccc3S(=O)(=O)C(C)C)n2)c(OC(C)C)cc1C1CCNCC1	KARPAS-299	cell growth or viability, MTT	–	5 µg/mL, 72 h	inhibition	97.7%
